Reference: ChEMBL document CHEMBL4152203, “Antiproliferative hydrogen sulfide releasing evodiamine derivatives and their apoptosis inducing properties” (Eur J Med Chem, 2018)
The source made the active and inactive calls. The rule behind the calls is not given here.

Experiments:
MCF7 = experiment: Antiproliferative activity against human MCF7 cells after 72 hrs by MTT assay; format: functional, cell-based; details: MCF7, 72 h
Method in brief: (§1)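 Cells seeded and pre-incubated 24 h at 37 °C, 5% CO2, then exposed to compounds for 72 h. MTT (5 mg/mL stock) added for 4 h, formazan dissolved in DMSO for 10 min at room temperature, absorbance read at 570 nm. 0.1% DMSO as negative and 5-FU as positive reference. IC50 derived from inhibition ratios; mean ± SD of three independent experiments.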

SGC-7901 = experiment: Antiproliferative activity against human SGC7901 cells after 72 hrs by MTT assay; format: functional, cell-based; details: SGC-7901, 72 h; method in brief: as §1
HL-60 [1] = experiment: Antiproliferative activity against human HL60 cells after 72 hrs by MTT assay; format: functional, cell-based; details: HL-60, 72 h; method in brief: as §1
PBMC = experiment: Antiproliferative activity against human PBMC cells after 72 hrs by MTT assay; format: cell-based; method in brief: as §1
HL-60 [2] = experiment: Cell cycle arrest in human HL60 cells assessed as accumulation at G1 phase at 0.3 uM after 48 hrs by propidium iodide/RNase A staining-based flow cytometric analysis (reference value: 65.75%); format: functional
HL-60 [3] = experiment: Cell cycle arrest in human HL60 cells assessed as accumulation at G2/M phase at 0.3 uM after 48 hrs by propidium iodide/RNase A staining-based flow cytometric analysis (reference value: 10.19%); format: functional
HL-60 [4] = experiment: Cell cycle arrest in human HL60 cells assessed as accumulation at S phase at 0.6 uM after 48 hrs by propidium iodide/RNase A staining-based flow cytometric analysis (reference value: 24.06%); format: functional
HL-60 [5] = experiment: Cell cycle arrest in human HL60 cells assessed as accumulation at G2/M phase at 0.6 uM after 48 hrs by propidium iodide/RNase A staining-based flow cytometric analysis (reference value: 10.19%); format: functional
HL-60 [6] = experiment: Cell cycle arrest in human HL60 cells assessed as accumulation at G1 phase at 1.2 uM after 48 hrs by propidium iodide/RNase A staining-based flow cytometric analysis (reference value: 65.75%); format: functional
HL-60 [7] = experiment: Cell cycle arrest in human HL60 cells assessed as accumulation at S phase at 1.2 uM after 48 hrs by propidium iodide/RNase A staining-based flow cytometric analysis (reference value: 24.06%); format: functional
HL-60 [8] = experiment: Induction of apoptosis in human HL60 cells assessed as viable cells at 0.3 uM after 48 hrs by Annexin V-FITC/propidium iodide staining-based flow cytometric analysis (reference value: 95.56%); format: functional; details: HL-60, 48 h, read-out: Activity
HL-60 [9] = experiment: Induction of apoptosis in human HL60 cells assessed as early apoptotic cells at 0.3 uM after 48 hrs by Annexin V-FITC/propidium iodide staining-based flow cytometric analysis (reference value: 2.31%); format: functional
HL-60 [10] = experiment: Induction of apoptosis in human HL60 cells assessed as necrotic cells at 0.3 uM after 48 hrs by Annexin V-FITC/propidium iodide staining-based flow cytometric analysis (reference value: 0.02%); format: functional
HL-60 [11] = experiment: Induction of apoptosis in human HL60 cells assessed as viable cells at 0.6 uM after 48 hrs by Annexin V-FITC/propidium iodide staining-based flow cytometric analysis (reference value: 95.56%); format: functional; details: HL-60, 48 h, read-out: Activity
HL-60 [12] = experiment: Induction of apoptosis in human HL60 cells assessed as early apoptotic cells at 0.6 uM after 48 hrs by Annexin V-FITC/propidium iodide staining-based flow cytometric analysis (reference value: 2.31%); format: functional
HL-60 [13] = experiment: Induction of apoptosis in human HL60 cells assessed as necrotic cells at 0.6 uM after 48 hrs by Annexin V-FITC/propidium iodide staining-based flow cytometric analysis (reference value: 0.02%); format: functional
HL-60 [14] = experiment: Induction of apoptosis in human HL60 cells assessed as early apoptotic cells at 1.2 uM after 48 hrs by Annexin V-FITC/propidium iodide staining-based flow cytometric analysis (reference value: 2.31%); format: functional
HL-60 [15] = experiment: Induction of apoptosis in human HL60 cells assessed as necrotic cells at 1.2 uM after 48 hrs by Annexin V-FITC/propidium iodide staining-based flow cytometric analysis (reference value: 0.02%); format: functional
HL-60 [16] = experiment: Induction of apoptosis in human HL60 cells assessed as apoptotic cells after 48 hrs by Annexin V-FITC/propidium iodide staining-based flow cytometric analysis; format: functional, cell-based
HL-60 [17] = experiment: Induction of mitochondrial membrane potential loss in human HL60 cells assessed as cell population with mitochondrial membrane potential collapse at 0.3 uM after 48 hrs by JC1 staining-based flow cytometry analysis (reference value: 7.65%); format: functional
HL-60 [18] = experiment: Induction of mitochondrial membrane potential loss in human HL60 cells assessed as cell population with intact mitochondrial membrane potential at 0.3 uM after 48 hrs by JC1 staining-based flow cytometry analysis (reference value: 92.35%); format: functional
HL-60 [19] = experiment: Induction of mitochondrial membrane potential loss in human HL60 cells assessed as cell population with mitochondrial membrane potential collapse at 0.6 uM after 48 hrs by JC1 staining-based flow cytometry analysis (reference value: 7.65%); format: functional
HL-60 [20] = experiment: Induction of mitochondrial membrane potential loss in human HL60 cells assessed as cell population with intact mitochondrial membrane potential at 0.6 uM after 48 hrs by JC1 staining-based flow cytometry analysis (reference value: 92.35%); format: functional
HL-60 [21] = experiment: Induction of apoptosis in human HL60 cells assessed as morphological changes by measuring chromatin condensation at 0.3 to 1.2 uM after 48 hrs by Hoechst 33258 staining-based fluorescence microscopic analysis; format: functional, cell-based
Method in brief: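 HL-60 pre-incubated 24 h, then treated 48 h with 0, 0.3, 0.6 or 1.2 μM compound or vehicle. Cells were harvested, washed twice in PBS, stained with Hoechst 33258 (2 mg/mL in PBS) for 15 min at room temperature in darkness, washed, mounted and examined by fluorescence microscopy with a DAPI filter.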

HL-60 [22] = experiment: Induction of apoptosis in human HL60 cells assessed as upregulation of caspase3 level at 0.3 to 1.2 uM after 48 hrs by Western blot analysis; format: functional, cell-based
Method in brief: (§2)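 HL-60 treated in triplicate with 0.3, 0.6 or 1.2 μM compound; exposure is 72 h in the methods and 48 h in the legend. Lysates were run on 10% SDS-PAGE, transferred to nitrocellulose, blocked in 5% milk, and probed overnight at 4 °C with monoclonal antibodies (Bcl-2, Bax, cytochrome c, caspase-9/-3, p53, cyclin B1, cdc2). ECL detection; densitometry relative to GAPDH.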

HL-60 [23] = experiment: Induction of apoptosis in human HL60 cells assessed as upregulation of caspase9 level at 0.3 to 1.2 uM after 48 hrs by Western blot analysis; format: functional, cell-based; method in brief: as §2
HL-60 [24] = experiment: Induction of apoptosis in human HL60 cells assessed as increase in cytosolic cytochrome c level at 0.3 to 1.2 uM after 48 hrs by Western blot analysis; format: functional, cell-based; method in brief: as §2
HL-60 [25] = experiment: Induction of apoptosis in human HL60 cells assessed as decrease in cdc2 protein expression level at 0.3 to 1.2 uM after 48 hrs by Western blot analysis; format: functional, cell-based; method in brief: as §2
HL-60 [26] = experiment: Induction of mitochondrial membrane potential loss in human HL60 cells assessed as cell population with intact mitochondrial membrane potential at 1.2 uM after 48 hrs by JC1 staining-based flow cytometry analysis (reference value: 92.35%); format: functional
HL-60 [27] = experiment: Induction of apoptosis in human HL60 cells assessed as increase in p53 protein level at 0.3 to 1.2 uM after 48 hrs by Western blot analysis; format: functional, cell-based; method in brief: as §2

- IC50 (MCF7): 44.8 µM
- IC50 (SGC-7901): > 50 µM
- IC50 (HL-60 [1]): 0.58 µM
SMILES: CN1c2ccccc2C(=O)N2CCc3c(n(CCCCC(=O)OCCCCOc4ccc(-c5cc(=S)ss5)cc4)c4ccccc34)C21 (stereo not given)
- IC50 (PBMC): > 100 µM
- Activity (HL-60 [2]): 47.1%
- Activity (HL-60 [3]): 11.41%
- Activity (HL-60 [4]): 41.81%
- Activity (HL-60 [5]): 16.63%
- Activity (HL-60 [6]): 35.32%
- Activity (HL-60 [7]): 42.66%
- viability at 0.3 µM (HL-60 [8]): 88.7%
- Activity (HL-60 [9]): 6.74%
- Activity (HL-60 [10]): 0.06%
- viability at 0.6 µM (HL-60 [11]): 64.5%
- Activity (HL-60 [12]): 19.5%
- Activity (HL-60 [13]): 0.48%
- Activity (HL-60 [14]): 48.08%
- Activity (HL-60 [15]): 0.11%
- Activity (HL-60 [16]): Dose-dependent effect
- Activity (HL-60 [17]): 13.33%
- Activity (HL-60 [18]): 86.67%
- Activity (HL-60 [19]): 21.32%
- Activity (HL-60 [20]): 78.68%
- Activity (HL-60 [21]): Active
- Activity (HL-60 [22]): Active
- Activity (HL-60 [23]): Active
- Activity (HL-60 [24]): Active
- Activity (HL-60 [25]): Active
- Activity (HL-60 [26]): 64.99%
- Activity (HL-60 [27]): Active
